The source made the active and inactive calls. The rule behind the calls is not given here.
What was measured:
[1] = Cytotoxicity against human HeLa cells assessed as cell viability at 50 uM after 48 hrs by resazurin based fluorescence assay; conditions: read-out: Activity
[2] = tested on: Yersinia pseudotuberculosis; assay: Antimicrobial activity against Yersinia pseudotuberculosis after 20 hrs; assay type: functional
Method in brief: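 Overnight culture diluted into Mueller Hinton broth containing compound at 100, 50, 25 or 12, incubated 37 °C for 20 h; bacterial growth scored by visual inspection to give minimum inhibitory concentration.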

[3] = tested on: Yersinia pseudotuberculosis; assay: Inhibition of type 3 secretion system in Yersinia pseudotuberculosis by yopE luciferase reporter gene assay
Method in brief: (§1)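 T3S inhibition in bacterial cultures measured with a yopE luciferase reporter gene. Compound used in two-fold dilutions from 100 to 12,5 at 1% final DMSO. Result given as percent inhibition relative to 1% DMSO-treated controls.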

Chlamydia trachomatis [4] = assay: Antichlamydial activity against Chlamydia trachomatis L2 serovar VR-902B infected in human HeLa cells assessed as growth inhibition at 50 uM after 24 to 48 hrs by microscopic analysis; assay type: functional
Chlamydia pneumoniae = assay: Antichlamydial activity against Chlamydia pneumoniae T45 infected in human HeLa cells assessed as growth inhibition at 50 uM after 24 to 48 hrs by microscopic analysis; assay type: functional
Chlamydia trachomatis [5] = assay: Antichlamydial activity against Chlamydia trachomatis L2 serovar VR-902B infected in human HeLa cells assessed as growth inhibition at 50 uM after 24 to 48 hrs by microscopic analysis in presence of iron sulfate; assay type: functional, organism-based
[6] = tested on: Yersinia pseudotuberculosis; assay: Inhibition of phosphatase activity of secreted YopH in Yersinia pseudotuberculosis at 12 to 100 uM by orthogonal assay
Method in brief: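 Orthogonal test of T3S inhibition in bacterial cultures that reads the phosphatase activity of secreted YopH effector protein. Compound used in two-fold dilutions from 100 to 12,5 at 1% final DMSO. Result given as percent inhibition relative to 1% DMSO-treated controls.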

[7] = tested on: Yersinia pseudotuberculosis; assay: Inhibition of type 3 secretion system in Yersinia pseudotuberculosis at 100 uM by yopE luciferase reporter gene assay; method in brief: as §1
[8] = Aqueous solubility of the compound; assay type: physicochemical; conditions: buffer

| Structure (SMILES) | viability at 48 h, 50 µM [1] | MIC [2] | inhibition [3] | inhibition at 50 µM (Chlamydia trachomatis [4]) | inhibition (Chlamydia pneumoniae) | growth inhibition (GI) (Chlamydia trachomatis [5]) | inhibition [6] | inhibition [7] | inhibition (Chlamydia trachomatis [4]) | inhibition at 50 µM (Chlamydia pneumoniae) | solubility [8] |
| --- | --- | --- | --- | --- | --- | --- | --- | --- | --- | --- | --- |
| Cc1cc(NS(=O)(=O)c2ccc(NC(=O)/C=C/c3ccc(C(=O)N/N=C/c4cccc(F)c4O)cc3)cc2)no1 | > 70% | > 100 µM | Dose-dependent effect | 33.4% | inactive | – | – | – | – | – | – |
| Cc1cc(NS(=O)(=O)c2ccc(NC(=O)Nc3ccc(O)cc3)cc2)no1 | > 70% | > 100 µM | – | 9.6% | inactive | – | – | – | – | – | – |
| Cc1cc(NS(=O)(=O)c2ccc(NC(=O)c3sc4cc(Cl)ccc4c3Cl)cc2)no1 | – | – | – | – | – | Active | inactive | inactive | – | – | – |
| Cc1cc(NS(=O)(=O)c2ccc(NC(=O)/C=C/c3ccc(C(=O)N/N=C/c4cc(Cl)cc(Cl)c4O)cc3)cc2)no1 | > 70% | > 100 µM | Dose-dependent effect | 14.6% | inactive | – | – | – | – | – | – |
| Cc1cc(NS(=O)(=O)c2ccc(NC(=O)NCc3ccccc3)cc2)no1 | > 70% | > 100 µM | – | 18.5% | inactive | – | – | – | – | – | – |
| Cc1cc(NS(=O)(=O)c2ccc(NC(=O)NC3CCCCC3)cc2)no1 | > 70% | > 100 µM | – | 14.8% | inactive | – | – | – | – | – | – |
| Cc1cc(NS(=O)(=O)c2ccc(C(=O)N/N=C/c3cc(Cl)cc(Cl)c3O)cc2)no1 | > 70% | > 100 µM | Dose-dependent effect | 24.2% | inactive | – | – | – | – | – | – |
| Cc1cc(NS(=O)(=O)c2ccc(NC(=S)NCc3ccccc3O)cc2)no1 | > 70% | > 100 µM | – | – | inactive | – | – | – | inactive | – | – |
| Cc1cc(NS(=O)(=O)c2ccc(NC(=S)NC3CCCCC3)cc2)no1 | > 70% | > 100 µM | – | 26.9% | inactive | – | – | – | – | – | – |
| Cc1cc(NS(=O)(=O)c2ccc(NC(=O)/C=C/c3ccc(C(=O)N/N=C/c4cc(Br)ccc4O)cc3)cc2)no1 | > 70% | > 100 µM | Dose-dependent effect | 21.5% | inactive | – | – | – | – | – | – |
| CCN(CC)c1ccc(/C=N/NC(=O)c2ccc(/C=C/C(=O)Nc3ccc(S(=O)(=O)Nc4cc(C)on4)cc3)cc2)c(O)c1 | – | > 100 µM | Dose-dependent effect | 28% | – | – | – | – | – | 22.4% | Insoluble |
| CCN(CC)c1ccc(/C=N/NC(=O)c2ccc(S(=O)(=O)Nc3cc(C)on3)cc2)c(O)c1 | > 70% | > 100 µM | Dose-dependent effect | 83% | – | inactive | – | – | – | 100% | – |
| Cc1cc(NS(=O)(=O)c2ccc(NC(S)=NCc3ccccc3)cc2)no1 | > 70% | > 100 µM | – | 26.9% | inactive | – | – | – | – | – | – |
| Cc1cc(NS(=O)(=O)c2ccc(NC(=S)Nc3ccc(O)cc3)cc2)no1 | > 70% | > 100 µM | – | – | – | – | – | – | inactive | 60.8% | – |
| Cc1cc(NS(=O)(=O)c2ccc(C(=O)N/N=C/c3cc(Br)cc(Br)c3O)cc2)no1 | > 70% | > 100 µM | Dose-dependent effect | 65.2% | – | inactive | – | Active | – | 99.4% | – |
| Cc1cc(NS(=O)(=O)c2ccc(C(=O)N/N=C/c3ccc(O)cc3O)cc2)no1 | > 70% | > 100 µM | Dose-dependent effect | 47.4% | inactive | – | – | – | – | – | – |
| Cc1cc(NS(=O)(=O)c2ccc(NC(=O)NCc3ccccc3O)cc2)no1 | > 70% | > 100 µM | – | – | inactive | – | – | – | inactive | – | – |

Source: ChEMBL document CHEMBL3612039, “Design, synthesis and evaluation of novel polypharmacological antichlamydial agents” (Eur J Med Chem, 2015)
